Source: PubChem (several laboratories)
Compounds with a hit are over-represented: about 1.6% of the library has one in this group of screens.
CSN deneddyl inh = inhibitors of CSN-mediated cullin deneddylation, primary screen, biochemical, fluorescence polarization, uHTS | COP9 signalosome complex subunit 5 (Homo sapiens), Q92905 | Purified CSN, SCF-Nedd8-OG deneddylation | inhibition, % at 12.5 µM | 360,000 tested, 0.38% active | AID 651999, 2013;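 active = pattern-corrected inhibition above about 35%, with an unprinted fluorescence ratio check between 0.5 and 1.5, limit read from the data, passing the limit was not always enough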;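 note: 0% = enzyme with substrate and 100% = substrate without enzyme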
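Material: human Csn5 produced in HEK293T cells; Input: enzyme 0.24 nM; Reagent: SCFSkp2-Nedd8OG substrate at 10 nM final; Dosing: 12.5 µM compound; Incubation: 90 min reaction at room temperature; Detection: fluorescence polarization of the substrate; Evaluation: % inhibition of substrate cleavage by Csn5; Control set: substrate-only high control, full reaction low control.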
HNF4A DNA FP = change in binding of human HNF4A to DNA, primary screen, biochemical, fluorescence polarization, FITC-DNA; 360,000 tested, 0.3% active; 1 h; activity change, % at 10 µM; Hepatocyte nuclear factor 4-alpha (Homo sapiens), P41235; AID 1224865, 2016; in the data active = activity change above about 30%, passing the limit was not always enough
Rpn11 block = Rpn11 (PSMD14) deubiquitinase inhibitors, primary screen, biochemical, fluorescence polarization, uHTS. human 26S proteasome, Ub4-pepOG fluorescence polarization; 20S core pre-blocked with epoxomicin. calls only at 20 µM. 360,000 tested, 0.59% active. AID 588493, 2011;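 active = inhibition at 20 µM, scaled to each plate's controls, above about 33%, limit read from the data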
TPT1 inhibitor = Candida albicans TPT1 enzyme inhibitors, primary screen, biochemical, fluorescence polarization; recombinant caTPT1, FP RNA substrate dephosphorylation; inhibition, % at 5 µM; 300,000 tested, 0.81% active; AID 1962, 2009;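 active = inhibition above the mean of all tested compounds plus 3 SD, set per screening campaign, cut at about 24% in these data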;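 note: plate controls were DMSO alone for no effect and ferristatin control at 100 nM for full effect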
PKA-R1A act = activators of PKA-R1A holoenzyme, primary screen, biochemical, fluorescence polarization, Cy5-IP20, bovine R1A, mouse PKAc. cAMP-dependent protein kinase type I-alpha regulatory subunit (Bos taurus) + …. PKA-R1A dissociation; scaled: DMSO 0%, 113 µM cGMP 100%. activation, % at 11.4 µM. 340,000 tested, 0.083% active. AID 504707, 2011;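 active = percent activation above the mean of all tested compounds plus 3 SD, cut at about 19% in these data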;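 note: higher means more PKAc released from R1A so a rise in polarization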
PKA-R2B activ = activators of PKA-R2B holoenzyme, primary screen, biochemical, fluorescence polarization, Cy5-IP20, human. cAMP-dependent protein kinase catalytic subunit beta (Homo sapiens) + cAMP-dependent …. PKA-R2B holoenzyme dissociation; R2B truncated from residue 108, S112A mutant; 0% DMSO only, 100% 113 µM cGMP. activation, % at 11.4 µM. 340,000 tested, 0.079% active;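 active = activation above a cutoff set at the mean over all compounds plus 3 SD, cut at about 18% in these data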;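 note: higher means more holoenzyme dissociation and a rise in polarization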
Target sequence (P31323 whole entry, looked up, other chains not shown, the tested form may be a part): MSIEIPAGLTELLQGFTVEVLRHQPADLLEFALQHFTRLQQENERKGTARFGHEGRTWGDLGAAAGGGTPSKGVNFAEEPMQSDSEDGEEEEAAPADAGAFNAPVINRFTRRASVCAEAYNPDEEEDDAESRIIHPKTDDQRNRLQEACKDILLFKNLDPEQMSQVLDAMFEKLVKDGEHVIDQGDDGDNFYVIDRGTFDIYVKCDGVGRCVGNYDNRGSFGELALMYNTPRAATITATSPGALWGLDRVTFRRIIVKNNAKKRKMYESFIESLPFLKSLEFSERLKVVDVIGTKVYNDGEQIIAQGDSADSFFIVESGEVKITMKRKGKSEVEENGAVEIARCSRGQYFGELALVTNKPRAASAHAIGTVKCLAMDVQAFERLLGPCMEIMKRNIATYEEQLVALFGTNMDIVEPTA
TPT1 inh confirm = Candida albicans TPT1 inhibitors, confirmation, biochemical, fluorescence polarization, triplicate; shares compounds with TPT1 inhibitor; recombinant caTPT1, RNase T1 coupled; inhibition, % at 5 µM; 2,400 tested, 74% active; AID 2149, 2009;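 active = inhibition above the primary screen limit, the mean inhibition of all tested compounds plus 3 SD, cut at about 25% in these data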
RNase T1 counter = RNase T1 inhibitors, counter-screen for TPT1 inhibitor project, biochemical, fluorescence polarization | shares compounds with TPT1 inhibitor | AID 2153, 2009 | inhibition, % at 5 µM | RNase T1 cleavage, 1536-well | 2,400 tested, 83% active;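 active = inhibition above the solvent-only control well mean plus 3 SD, limit set per screening run, cut at about 23% in these data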;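 note: plate controls were DMSO wells with enzyme for no effect and wells without RNase T1 for full effect; inhibitors block cleavage so intact labeled substrate keeps polarization high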
Target sequence (P00651 whole entry, looked up): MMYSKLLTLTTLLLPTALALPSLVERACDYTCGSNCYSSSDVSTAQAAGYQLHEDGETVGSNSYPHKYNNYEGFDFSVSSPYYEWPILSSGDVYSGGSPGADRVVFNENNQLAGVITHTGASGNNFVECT
Active calls of the source: *; i = inactive; x = no result shown; + = active, no number; ! = not confirmed by another sample.

SMILES	CSN deneddyl inh	HNF4A DNA FP	Rpn11 block	TPT1 inhibitor	PKA-R1A act	PKA-R2B activ	TPT1 inh confirm	RNase T1 counter
CCCc1cc(C(=O)Cc2ccc(C(=O)OCC)o2)c(O)cc1O	8	17	i	24*	-8	-5	20	30*
CC(=O)NC(Cc1cccc(F)c1)C(=O)NC1CCN(C(=O)Nc2ccc(C)cc2)CC1 (stereo unspecified)	2	2	i	24*	-12	-4	8	12
N#Cc1cc(Sc2ccccn2)c([N+](=O)[O-])cc1C#N	23	23	+	38*	-1	-7	36*	45*
COc1ccc(/C(C)=N/NC(=O)c2nnn(-c3nonc3N)c2-c2cccs2)cc1	-1	2	i	-1	-11	6	x	x
O=C1C2C3C=CC(CC3)C2C(=O)N1/N=C/c1ccc(O)cc1 (stereo unspecified)	5	2	i	-4	2	3	x	x
CNC(=O)c1c(NC(=O)CS(=O)(=O)c2ccc(F)cc2)sc(C)c1C	2	-4	i	-1	3	9	x	x
COc1ccc2c(c1OC)C(=O)N(c1ccc(C)cc1)C2	1	-1	i	-1	-3	-9	x	x
Cc1sc(NC(=O)c2sc3nc4c(C)cccc4cc3c2N)c(C#N)c1C	22	21	i	25*	0	-5	30*	43*
CCN1CCc2c(sc(NC(=O)c3ccc(S(=O)(=O)N4CC(C)OC(C)C4)cc3)c2C(N)=O)C1 (stereo unspecified)	0	-3	i	8	-4	2	x	x
COc1ccc(CN(C(=O)c2ccco2)c2ccc(Br)cc2)cc1OC	1	0	i	-1	-5	-3	x	x
CC1C/C(=C/c2cccs2)C(=O)/C(=C/c2cccs2)C1 (stereo unspecified)	23	22	i	26*	-7	-15	10	14
COC(=O)Cn1cc(/C=C/c2cc[n+](C)cc2)c2ccccc21	68	92	x	35*	-2	4	41*	49*
Cc1c(/C=N\NC(=O)C2COc3ccccc3O2)c2ccccc2n1C (stereo unspecified)	4	-1	i	51*	-4	-2	4	4
Cn1c(/C(C#N)=C/c2ccc(-c3ccc(S(N)(=O)=O)cc3)o2)nc2ccccc21	-71	-2	i	118*	-9	-1	120*	121*
O=c1ccc2nc3ccccc3sc-2c1	4	4	i	x	x	x	x	x
O=C(NC(=S)Nc1cccc2[nH]ncc12)c1ccccc1	0	5	i	4	-5	-4	x	x
O=C(CN1C(=O)NC2(CCCCC2)C1=O)NNC(=O)C1CC1	-5	-2	i	x	1	-5	x	x
O=C1/C(=C/c2ccc(Br)cc2)Oc2cc(O)ccc21	24	8	i	63*	-9	-6	77*	79*
O=C(c1ccc(S(=O)(=O)NCc2ccco2)cc1)N1CCCC(C(F)(F)F)C1 (stereo unspecified)	-6	1	i	4	1	13	x	x
CC(=O)Nc1ccc(S(=O)(=O)Nc2nc3ccccc3nc2Nc2ccc3ccccc3c2)cc1	45*	27	x	29*	-7	0	13	24*
CC(C(=O)O)N1C(=O)/C(=C/C=C/c2ccco2)SC1=S (stereo unspecified)	49	-47	x	61*	4	14	34*	45*
O=C(O)c1cc(-c2ccc(/C=C3\NC(=O)N(c4ccccc4)C3=O)o2)ccc1Cl	24	-18	i	-4	6	-1	x	x
Cc1cccc(N2CCN(C(=O)Cn3nc(C)n4cccc4c3=O)CC2C)c1 (stereo unspecified)	4	-2	i	-2	0	-8	x	x
COc1cc(/C=C2\SC(=O)N(CC(=O)Nc3ccccc3F)C2=O)cc(Cl)c1O	11	3	i	67*	4	-3	81*	68*
COc1ccc(/C=C2\CCC/C(=C\C=N\N(C)C)C2=O)cc1	29	13	x	37*	-6	0	45*	55*
SMILES	CSN deneddyl inh	HNF4A DNA FP	Rpn11 block	TPT1 inhibitor	PKA-R1A act	PKA-R2B activ	TPT1 inh confirm	RNase T1 counter
CCOc1ccc2nc(/N=C/c3nc(-c4ccc(Br)cc4)oc3O)sc2c1	11	14	x	50*	-11	-16	58*	68*
CNc1oc(-c2ccccc2F)nc1S(=O)(=O)c1ccc(C)cc1	0	-1	i	-2	-13	-12	x	x
CCOc1ccccc1NC(=O)COC(=O)C1CC1	1	-5	i	1	2	-2	x	x
CCN1C(=O)/C(=C/C2=Cc3ccccc3OC2C)SC1=S (stereo unspecified)	26	91*	x	43*	x	x	93*	98*
CC(=O)c1sc(N/N=C\c2ccccc2O)nc1C	13	35*	x	136*	-7	5	118*	115*
O=C(N/N=C/c1cc(Br)cc(Br)c1O)c1ccncc1	x	x	x	89*	x	x	77*	83*
COc1cccc(CN2CCC(Oc3ccc(C(=O)NCc4ccccn4)cc3)CC2)c1O	1	7	i	x	-4	5	x	x
CCCCCCN1C=C/C(=C\C=C(C#N)C#N)c2ccccc21	8	23	i	5	-2	-6	x	x
